Assay outcomes (PubChem)
Shown are actives, neighbours in structure and some others; about 1.7% of the full set was active somewhere.
HNF4A DNA FP = change in binding of human HNF4A to DNA, primary screen, biochemical, fluorescence polarization, FITC-DNA. Hepatocyte nuclear factor 4-alpha (Homo sapiens), P41235. 1 h. activity change, % at 10 µM. 360,000 tested, 0.3% active; in the data active means activity change above about 30%, passing the limit was not always enough
TPT1 inhibitor = Candida albicans TPT1 enzyme inhibitors, primary screen, biochemical, fluorescence polarization. inhibition, % at 5 µM. tRNA 2'-phosphotransferase TPT1 (Candida albicans SC5314). 300,000 tested, 0.81% active. recombinant caTPT1, FP RNA substrate dephosphorylation;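 active means inhibition above the mean of all tested compounds plus 3 SD, set per screening campaign, cut at about 24% in these data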
IDE inh = human IDE inhibitors in live cells, primary screen, fluorescence polarization, HEK cells, FAbetaB substrate; Insulin-degrading enzyme (Homo sapiens), P14735; FAbetaB cleavage; inhibition, % at 5.59 µM; 320,000 tested, 0.41% active;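 active means percent inhibition above the average of all tested compounds plus 3 SD, set per screening campaign, cut at about 16% in these data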;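 further: IDE supplied by intact live HEK cells; FP after avidin binding of uncleaved biotin substrate so inhibition keeps polarization high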
Rpn11 block = Rpn11 (PSMD14) deubiquitinase inhibitors, primary screen, biochemical, fluorescence polarization, uHTS. 26S proteasome non-ATPase regulatory subunit 14 (Homo sapiens), O00487. human 26S proteasome, Ub4-pepOG fluorescence polarization; 20S core pre-blocked with epoxomicin. inhibition, % at 20 µM. 360,000 tested, 0.59% active. AID 588493, 2011;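 active means inhibition at 20 µM, scaled to each plate's controls, above about 33%, limit read from the data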
IDE cell activ = human IDE activators in live cells, primary screen, fluorescence polarization, HEK cells, FAbeta-B substrate; Insulin-degrading enzyme (Homo sapiens), P14735; FAbeta-B cleavage; 0% vehicle, 100% cell-free pure enzyme wells; activation, % at 5.96 µM; 340,000 tested, 0.073% active;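 active means activation above the mean of all tested compounds plus 3 SD, set per screening campaign, cut at about 17% in these data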
CSN inh = inhibitors of CSN-mediated cullin deneddylation, primary screen, biochemical, fluorescence polarization, uHTS; COP9 signalosome complex subunit 5 (Homo sapiens), Q92905; Purified CSN, SCF-Nedd8-OG deneddylation; inhibition, % at 12.5 µM; 360,000 tested, 0.38% active;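 active means pattern-corrected inhibition above about 35%, with an unprinted fluorescence ratio check between 0.5 and 1.5, limit read from the data, passing the limit was not always enough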
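Schedule: reaction 90 min, room temperature / Assay system: HEK293T-derived human Csn5 enzyme / Input: Csn5 at 0.24 nM final / Measure: inhibition of Csn5 cleavage, % / Control set: substrate-only high control, full reaction low control / Technique: fluorescence polarization of the substrate / Buffer or medium: Tris/NaCl/DTT buffer, pH 7.5 / Reagent: SCFSkp2-Nedd8OG substrate at 10 nM final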
Rpn11 inh conf = Rpn11 (PSMD14) deubiquitinase inhibitors, confirmation, biochemical, fluorescence polarization, single concentration | shares compounds with Rpn11 block | purified human 26S proteasome, Ub4-pepOG fluorescence polarization; proteasome pretreated with epoxomicin | inhibition, % at 20 µM | 1,900 tested, 29% active | AID 602318, 2012
MMP-2 counter = MMP-2 enzyme inhibition, confirmation, counter-screen for RPN11 inhibitor project, biochemical, fluorescence, single concentration | 1,900 tested, 4% active | inhibition, % at 20 µM | shares compounds with Rpn11 block | recombinant MMP-2, FRET peptide cleavage fluorescence;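 further: human MMP-2 activated beforehand with APMA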
Target sequence (P08253 whole entry, looked up): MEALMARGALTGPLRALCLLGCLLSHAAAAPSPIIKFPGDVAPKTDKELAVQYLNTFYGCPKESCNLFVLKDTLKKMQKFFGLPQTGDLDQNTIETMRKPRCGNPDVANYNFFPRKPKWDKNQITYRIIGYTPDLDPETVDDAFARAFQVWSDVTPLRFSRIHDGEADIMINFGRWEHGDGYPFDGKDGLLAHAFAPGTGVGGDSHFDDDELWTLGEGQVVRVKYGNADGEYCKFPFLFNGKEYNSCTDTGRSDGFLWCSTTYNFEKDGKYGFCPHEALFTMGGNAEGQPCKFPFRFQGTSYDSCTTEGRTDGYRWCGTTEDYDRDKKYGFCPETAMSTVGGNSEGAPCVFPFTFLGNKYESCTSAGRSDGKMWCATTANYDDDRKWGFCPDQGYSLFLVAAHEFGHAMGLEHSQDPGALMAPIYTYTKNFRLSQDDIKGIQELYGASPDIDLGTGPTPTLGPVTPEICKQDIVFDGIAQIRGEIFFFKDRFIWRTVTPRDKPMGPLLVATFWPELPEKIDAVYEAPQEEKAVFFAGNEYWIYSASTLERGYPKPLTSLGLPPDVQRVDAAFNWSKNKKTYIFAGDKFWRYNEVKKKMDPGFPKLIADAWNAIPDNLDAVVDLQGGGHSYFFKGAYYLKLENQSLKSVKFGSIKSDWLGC
Thrombin inh = bovine thrombin protease inhibition, confirmation, counter-screen for Rpn11 inhibitor project, biochemical, fluorescence polarization, single concentration | bovine thrombin cleavage of Ub4-pepOG | shares compounds with Rpn11 block | 1,900 tested, 13% active | inhibition, % at 20 µM;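 active means mean inhibition at least 40% at 20 µM, or signal 3 deviations below plate average, so some actives read negative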
Hits are given with their value; . = inactive; / = no result shown; + = active, no number. Unless noted, no stated cut-off is given here; in the data, active means inhibition above about 40%; inactive means the rest.

SMILES | HNF4A DNA FP | TPT1 inhibitor | IDE inh | Rpn11 block | IDE cell activ | CSN inh | Rpn11 inh conf | MMP-2 counter | Thrombin inh
O=C(Cc1cccs1)N1CCC(c2nc3c(nnn3Cc3ccccc3)c(=O)[nH]2)CC1 | . | . | . | 53 | . | . | . | . | .
COc1ccc(CC(=O)NNC2=Nc3cccc4cccc2c34)cc1OC | . | . | . | . | . | . | / | / | /
O=C(NCCCN1CCCCCC1)c1cc2c(=O)oc3ccccc3c2s1 | . | . | . | 64 | . | . | . | . | .
COc1cc(-c2nc3cc(C)ccn3c2NC2CCCCC2)ccc1-c1ccc(C(C)=O)cc1 | . | . | . | 41.7 | . | . | . | . | .
Cn1c(SCc2nc3ccccc3[nH]2)nnc1-c1ccccn1 | . | . | . | . | . | . | / | / | /
CC1(C)Oc2ccc(C(=O)NC3CCCC3)cc2N(CC(=O)N2CCOCC2)C1=O | . | . | . | 75.1 | . | . | . | . | .
CCOCC(=O)Nc1nc2ccc(C)cc2s1 | . | . | . | . | . | . | / | / | /
Cc1cccc(C)c1NC(=O)C(c1ccccc1)n1c(=O)c(-c2ccccc2)nc2ccccc21 (stereo not given) | . | / | / | / | / | . | / | / | /
Fc1ccc2[nH]c3c(NCCN4CCOCC4)ncnc3c2c1 | . | . | . | . | . | . | / | / | /
Cc1ccc(C(=O)Nc2ccc(F)c(S(=O)(=O)N3CCOCC3)c2)s1 | . | / | . | . | . | . | / | / | /
O=c1[nH]c(CN2CCN(S(=O)(=O)c3ccccc3C(F)(F)F)CC2)nc2sc3c(c12)CCCC3 | . | . | . | 71.0 | . | . | . | . | .
CCOc1ccccc1NS(=O)(=O)c1cn(C)nc1C | . | . | . | 32 | . | . | . | . | .
O=C1C(=Cc2cn(-c3ccccc3)nc2-c2ccc(OCc3ccc(Cl)cc3)cc2)SC(=S)N1CCS(=O)(=O)O | . | / | / | 116 | / | 80 | 104 | 65 | 183
COc1ccc(NS(=O)(=O)c2cccc(C(=O)NCc3ccco3)c2)cc1 | . | . | . | . | . | . | / | / | /
CC1CCC2(CC1)NC(=O)N(CC(=O)Nc1sc3c(c1C(N)=O)CCC3)C2=O (stereo not given) | . | . | . | 65 | . | . | . | . | .
CCCC(=O)NC(c1cccs1)c1cc([N+](=O)[O-])c2cccnc2c1O (stereo not given) | . | . | . | 47 | . | . | 66 | . | .
COc1ccc(/C=N\NC(=O)c2ccc(-c3ccccc3)cc2)c(OC)c1OC | . | / | / | . | . | . | / | / | /
O=C(Nc1nc(-c2ccco2)c(-c2ccco2)s1)c1c(F)cccc1Cl | . | / | . | 53 | . | 49 | . | . | .
C(=Nc1ccc(N2CCOCC2)cc1)c1c[nH]c2ccccc12 | . | . | . | . | . | . | / | / | /
C=CC[n+]1c(-c2ccc(OCC)cc2)csc1NNC(=O)Nc1ccccc1 | . | . | . | 42 | . | . | . | . | .
COc1cc(/C=C(\CCC(=O)O)c2nc3ccccc3s2)ccc1OCC(=O)Nc1c(Cl)cccc1Cl | . | / | . | 73 | . | . | . | . | .
COc1ccc2oc(C(=O)NC(C)c3ccccn3)c(C)c2c1 (stereo not given) | . | / | . | . | . | . | / | / | /
O=C1C(=Cc2cn(-c3ccccc3)nc2-c2ccc(OCc3ccccc3F)cc2)SC(=S)N1CCS(=O)(=O)O | . | / | / | 83 | / | . | 103 | 58 | 163
Cc1ccc2c(CN3CCN(c4ccccc4F)CC3)cc(=O)oc2c1 | . | / | / | . | / | . | / | / | /
CC(C)Oc1cccc(NC(=O)C2(C)CCN2C(=O)C(C)C)c1 (stereo not given) | . | / | / | . | / | . | / | / | /
SMILES | HNF4A DNA FP | TPT1 inhibitor | IDE inh | Rpn11 block | IDE cell activ | CSN inh | Rpn11 inh conf | MMP-2 counter | Thrombin inh
Cc1ccc(-c2nnn3c2nc(NCCc2ccc(S(N)(=O)=O)cc2)c2ccccc23)cc1 | . | . | . | 56.9 | . | 36.2 | 46.4 | . | .
Cc1cc(C)nc(NC(=O)Cc2ccc(Br)cc2)n1 | . | . | . | . | . | . | / | / | /
Cn1cnnc1SCC(=O)Nc1sc2c(c1C(N)=O)CCC2 | . | . | . | 41 | . | 50 | . | . | .
Cc1ccc(CS(=O)(=O)CCC(=O)NCc2ccccc2Cl)cc1 | . | . | . | . | . | . | / | / | /
Cc1ccc(O)c(C(=O)c2cnn(C(=O)COc3ccc(Cl)cc3)c2)c1 | . | . | . | 77 | . | . | . | . | .
Cc1cc(C(=O)Nc2c(C)n(C)n(-c3ccccc3)c2=O)c2ccccc2n1 | . | . | . | . | . | . | / | / | /
Cn1ccc2c(N3c4ccccc4CCc4ccccc43)cc3c(c21)C1CCC3O1 (stereo not given) | . | / | / | 49 | / | . | . | . | .
O=C1NC(=S)SC1=Cc1ccccc1Br | . | / | / | . | . | . | / | / | /
COc1cc(OC)c(C(=O)NC23CC4CC(CC(C4)C2)C3)cc1OC | . | . | . | . | . | . | / | / | /
CSCC[C@H](NC(=O)[C@@H]1Cc2c([nH]c3ccccc23)C2c3ccccc3C(=O)N21)C(=O)NCC1CCCO1 (stereo not given in full) | . | . | . | . | . | . | / | / | /
O=C1NC(=O)C(=CC=Cc2ccccc2)S1 | . | / | / | . | / | . | / | / | /
NS(=O)(=O)c1ccc(N=Nc2ccc(O)c3ncccc23)cc1 | . | . | . | 86 | . | . | 70 | 55 | .
CC(C)S(=O)(=O)C1=NSC2=NC(=O)/C(=C\c3ccc(-c4cccc(C(=O)O)c4)o3)C(=N)N21 | . | / | / | 69 | . | . | . | . | .
CCOC(=O)c1c(/N=C/N(C)C)sc(C)c1C | . | . | . | . | . | . | / | / | /
CCNC(=O)C1CC(=O)N(c2ccc(OCC)cc2)C1 (stereo not given) | . | . | . | . | . | . | / | / | /
CCOc1ccc2c(ccc(/C=C/c3cc(C)c4cccnc4c3O)[n+]2C)c1 | . | / | / | 112 | . | . | 102 | 75 | .
Cc1nc2c(-c3ccccc3)cnn2c(N)c1-c1ccccc1 | . | / | / | . | . | . | / | / | /
